{"source": "ChEMBL document CHEMBL4828720", "about": "“Macrocyclic Immunoproteasome Inhibitors as a Potential Therapy for Alzheimer's Disease” (J Med Chem, 2021)", "key": {"Mus musculus": {"test_system": "Mus musculus", "assay": "Cognitive enhancing effect in Tg2576 mouse assessed as improvement in spatial learning and memory by measuring increase in time spent in target quadrant at 10 mg/kg, iv administered twice weekly and measured after 6 days during probe trial by Morris water maze test", "type": "functional, organism-based", "conditions": "time 6.0 day", "outline": "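Tg2576 mice, 9 months old, given 10 mg/kg twice weekly for 3 weeks. Morris water maze in 25 ± 1 °C water, platform hidden 1-1.5 cm below surface. Three 60-s trials a day from randomized start points for 5 days. Swim paths tracked from an overhead camera. Single probe trial on day 6 scored as time in target quadrant. n=5 treated, n=12 control on days 4-5; Student's t-test.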"}, "Homo sapiens": {"species": "Homo sapiens", "assay": "Selectivity index, ratio of IC50 for inhibition of human 20S proteasome LMP2 activity in human RPMI-8226 cells overexpressing ABCB1 to IC50 for inhibition of human 20S proteasome LMP2 activity in human RPMI-8226 cells", "type": "cell-based", "outline": "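Carfilzomib-resistant RPMI 8226/ABCB1 line, kept drug-free for two weeks, alongside parental RPMI 8226. Cells exposed to varying inhibitor concentrations for 72 h, n=3 per concentration. Lysates (5 μg protein, pH 8.0 Tris/EDTA/0.035% SDS buffer) read with 100 μM Ac-PAL-AMC at ex 360/em 460 nm every minute for 1 h. IC50 from curve fitting, mean ± SD.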"}, "[1]": {"biological_target": "T1, Proteasome subunit beta type-8 (Homo sapiens, UniProt P28062)", "T1 sequence (P28062 whole entry)": "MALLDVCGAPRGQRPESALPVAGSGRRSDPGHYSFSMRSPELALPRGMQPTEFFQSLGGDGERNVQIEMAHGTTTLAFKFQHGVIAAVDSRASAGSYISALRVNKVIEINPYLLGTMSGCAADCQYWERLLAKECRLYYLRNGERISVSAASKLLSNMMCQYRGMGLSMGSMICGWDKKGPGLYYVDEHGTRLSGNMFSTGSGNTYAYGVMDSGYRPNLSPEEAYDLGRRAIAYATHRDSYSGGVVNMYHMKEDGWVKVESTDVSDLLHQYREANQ", "assay": "Inhibition of human 20S proteasome LMP7 using Ac-ANW-AMC as fluorogenic substrate measured every minute for 1 hr by fluorescence assay", "outline": "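Purified human 20S constitutive or immunoproteasome, 50 ng in 20 mM Tris-HCl, 0.5 mM EDTA, 0.035% SDS, pH 8.0. Preincubated 1 h with inhibitor at 3-10,000 nM (8 concentrations). Substrates at 100 μM: Ac-PAL-AMC (LMP2), Ac-nLPnLD-AMC (Y), Ac-ANW-AMC (LMP7). Ac-WLA-AMC (X) at 20 μM. AMC fluorescence (360/460 nm) read each minute for 1 h; 3 replicates.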"}, "[2]": {"biological_target": "Proteasome subunit beta type-9 (Mus musculus) (UniProt P28076)", "sequence (P28076 whole entry, looked up)": "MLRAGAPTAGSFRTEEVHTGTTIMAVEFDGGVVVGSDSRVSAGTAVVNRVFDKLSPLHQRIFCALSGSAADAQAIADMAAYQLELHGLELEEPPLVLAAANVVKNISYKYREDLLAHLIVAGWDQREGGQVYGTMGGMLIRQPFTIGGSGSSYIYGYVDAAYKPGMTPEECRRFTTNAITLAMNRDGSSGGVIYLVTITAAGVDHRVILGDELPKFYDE", "assay": "Inhibition of LMP2 in mouse BV-2 cells assessed as reduction in LPS-stimulated IL-1alpha release by ELISA"}, "[3]": {"biological_target": "T2, Proteasome subunit beta type-9 (Homo sapiens, UniProt P28065)", "T2 sequence (P28065 whole entry)": "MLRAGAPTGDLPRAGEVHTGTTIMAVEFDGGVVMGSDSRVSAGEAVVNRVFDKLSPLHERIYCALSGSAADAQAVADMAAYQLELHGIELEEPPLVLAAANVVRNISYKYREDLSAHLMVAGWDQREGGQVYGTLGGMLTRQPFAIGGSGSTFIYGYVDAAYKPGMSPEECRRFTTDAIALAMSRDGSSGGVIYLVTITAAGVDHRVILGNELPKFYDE", "assay": "Inhibition of human 20S proteasome LMP2 activity in human RPMI-8226 cells overexpressing ABCB1 using Ac-PAL-AMC as fluorogenic substrate incubated for 72 hrs by fluorescence assay", "type": "cell-based"}, "[4]": {"biological_target": "T3, Proteasome subunit beta type-9 (Homo sapiens) (UniProt P28065)", "T3 sequence (whole entry)": "T2 sequence (P28065 whole entry)", "assay": "Inhibition of human 20S proteasome LMP2 activity in human NCI/ADR-RES cells overexpressing ABCB1 using Ac-PAL-AMC as fluorogenic substrate incubated for 72 hrs in presence and absence of verapamil by fluorescence assay", "type": "cell-based"}}, "note": "Activity calls are given as the source filed them. No cut-off for these calls is given here.", "data": [{"smiles": "C[C@]1(C(=O)[C@H](Cc2ccccc2)NC(=O)[C@@H]2Cc3ccc(cc3)OCCCCCCCC(=O)N3CCC[C@H]3C(=O)N2)CO1", "values": [{"measurement": "Activity", "setting": "Mus musculus", "result": "Active"}, {"measurement": "Ratio IC50", "setting": "Homo sapiens", "result": 3.3}, {"measurement": "IC50", "setting": "[1]", "result": 399, "unit": "nM"}, {"measurement": "inhibition", "setting": "[2]", "result": "Active"}, {"measurement": "IC50", "setting": "[3]", "result": 106, "unit": "nM"}, {"measurement": "inhibition", "setting": "[4]", "result": "Active"}]}]}
